Measured values as given in article PMC4076525 (The Journal of General Physiology, 2014).

Tests used:
59FeEnt transport = type: cell-based, Escherichia coli; settings: for 59FeEnt transport rate compared with wild-type FepA: before fluoresceination; for Vmax fold lower after fluoresceination: 59FeEnt uptake
Summary of the method: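 Cultures were grown in LB with antibiotics, then in iron-deficient MOPS medium to 10^9 cells/ml. Cells were assayed before and after labeling with 5 µM fluorescein-5-maleimide (pH 6.5 phosphate/NaCl buffer, 5 min, 37°C, β-mercaptoethanol stop). Uptake was measured in MOPS medium with 0.4% glucose at 37°C in 10-ml volumes. KM and Vmax came from an enzyme-kinetics equation fit per sample.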

[1] = Fluorescence recovery after FeEnt quenching; type: cell-based, Escherichia coli; settings: after FM modification
[2] = Extent of FeEnt-induced quenching of FM fluorescence in live cells; type: cell-based, Escherichia coli; settings: 10 nM FeEnt, 2.5 × 10^7 cells/ml, FM-labeled mutants
Summary of the method: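 Hosts were tonB+ ΔfepA or ΔtonB ΔfepA E. coli expressing plasmid-borne Cys-substituted FepA, grown in iron-deficient MOPS medium to late log. 10^10 cells were labeled with 5 µM fluorescein-5-maleimide in 50 mM Na2HPO4, 0.9% NaCl, pH 6.5, for 5 min at 37°C. Labeling was quenched with β-mercaptoethanol, and cells were resuspended in PBS with 0.4% glucose. FeEnt was added to 2.5 × 10^7 cells in 3 ml, stirred at 2°C, with emission read at 520 nm.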

[3] = 59FeEnt binding by cells expressing FepA Cys substitution mutants; design: species or system Escherichia coli; settings: read-out: Binding >FM Kd, after modification with FM
Summary of the method: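 Cells were grown overnight at 37°C in LB with streptomycin (100 µg/ml) and chloramphenicol (20 µg/ml). They were subcultured 1% into iron-deficient MOPS medium and grown 5.5–6 h to 10^9 cells/ml, then labeled with 5 µM fluorescein-5-maleimide at pH 6.5 for 5 min at 37°C. Reactions were stopped with 100 mM β-mercaptoethanol. Binding ran at 0°C in 10-ml volumes, and Kd and capacity came from a bound-versus-total fit.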

Molecule | 59FeEnt transport rate compared with wild-type FepA (59FeEnt transport) | Increase of fluorescence recovery time compared with S271C-FM [1] | Quenching of FM emissions by FeEnt binding [2] | Vmax fold lower after fluoresceination (59FeEnt transport) | other results
A383C (protein, UniProt P05825 23-746, looked up, variant A383C) Ferrienterobactin receptor: QEPTDTPVSHDDTIVVTAAEQNLQAPGVSTITADEIRKNPVARDVSKIIRTMPGVNLTGNSTSGQRGNNRQIDIRGMGPENTLILIDGKPVSSRNSVRQGWRGERDTRGDTSWVPPEMIERIEVLRGPAAARYGNGAAGGVVNIITKKGSGEWHGSWDAYFNAPEHKEEGATKRTNFSLTGPLGDEFSFRLYGNLDKTQADAWDINQGHQSARAGTYATTLPAGREGVINKDINGVVRWDFAPLQSLELEAGYSRQGNLYAGDTQNTNSDSYTRSKYGDETNRLYRQNYALTWNGGWDNGVTTSNWVQYEHTRNSRIPEGLAGGTEGKFNEKATQDFVDIDLDDVMLHSEVNLPIDFLVNQTLTLGTEWNQQRMKDLSSNTQCLTGTNTGGAIDGVSTTDRSPYSKAEIFSLFAENNMELTDSTIVTPGLRFDHHSIVGNNWSPALNISQGLGDDFTLKMGIARAYKAPSLYQTNPNYILYSKGQGCYASAGGCYLQGNDDLKAETSINKEIGLEFKRDGWLAGVTWFRNDYRNKIEAGYVAVGQNAVGTDLYQWDNVPKAVVEGLEGSLNVPVSETVMWTNNITYMLKSENKTTGDRLSIIPEYTLNSTLSWQAREDLSMQTTFTWYGKQQPKKYNYKGQPAVGPETKEISPYSIVGLSATWDVTKNVSLTGGVDNLFDKRLWRAGNAQTTGDLAGANYIAGAGAYTYNEPGRTWYMSVNTHF | about half that rate | 10 fold |  |  | 
S490C-FM: FepA S490C labeled with fluorescein-5-maleimide (FM) (conjugate, UniProt P05825 23-746, looked up, variant S490C, fluorescein-5-maleimide label) Ferrienterobactin receptor: QEPTDTPVSHDDTIVVTAAEQNLQAPGVSTITADEIRKNPVARDVSKIIRTMPGVNLTGNSTSGQRGNNRQIDIRGMGPENTLILIDGKPVSSRNSVRQGWRGERDTRGDTSWVPPEMIERIEVLRGPAAARYGNGAAGGVVNIITKKGSGEWHGSWDAYFNAPEHKEEGATKRTNFSLTGPLGDEFSFRLYGNLDKTQADAWDINQGHQSARAGTYATTLPAGREGVINKDINGVVRWDFAPLQSLELEAGYSRQGNLYAGDTQNTNSDSYTRSKYGDETNRLYRQNYALTWNGGWDNGVTTSNWVQYEHTRNSRIPEGLAGGTEGKFNEKATQDFVDIDLDDVMLHSEVNLPIDFLVNQTLTLGTEWNQQRMKDLSSNTQALTGTNTGGAIDGVSTTDRSPYSKAEIFSLFAENNMELTDSTIVTPGLRFDHHSIVGNNWSPALNISQGLGDDFTLKMGIARAYKAPSLYQTNPNYILYSKGQGCYACAGGCYLQGNDDLKAETSINKEIGLEFKRDGWLAGVTWFRNDYRNKIEAGYVAVGQNAVGTDLYQWDNVPKAVVEGLEGSLNVPVSETVMWTNNITYMLKSENKTTGDRLSIIPEYTLNSTLSWQAREDLSMQTTFTWYGKQQPKKYNYKGQPAVGPETKEISPYSIVGLSATWDVTKNVSLTGGVDNLFDKRLWRAGNAQTTGDLAGANYIAGAGAYTYNEPGRTWYMSVNTHF |  |  | 30% | 3–10 fold | Kd [3]: 90 nM; Km (59FeEnt transport; read-out: Transport >FM KM, 59FeEnt, 37°C, after modification with FM): 0.057 µM
S490C (protein, UniProt P05825 23-746, looked up, variant S490C) Ferrienterobactin receptor: QEPTDTPVSHDDTIVVTAAEQNLQAPGVSTITADEIRKNPVARDVSKIIRTMPGVNLTGNSTSGQRGNNRQIDIRGMGPENTLILIDGKPVSSRNSVRQGWRGERDTRGDTSWVPPEMIERIEVLRGPAAARYGNGAAGGVVNIITKKGSGEWHGSWDAYFNAPEHKEEGATKRTNFSLTGPLGDEFSFRLYGNLDKTQADAWDINQGHQSARAGTYATTLPAGREGVINKDINGVVRWDFAPLQSLELEAGYSRQGNLYAGDTQNTNSDSYTRSKYGDETNRLYRQNYALTWNGGWDNGVTTSNWVQYEHTRNSRIPEGLAGGTEGKFNEKATQDFVDIDLDDVMLHSEVNLPIDFLVNQTLTLGTEWNQQRMKDLSSNTQALTGTNTGGAIDGVSTTDRSPYSKAEIFSLFAENNMELTDSTIVTPGLRFDHHSIVGNNWSPALNISQGLGDDFTLKMGIARAYKAPSLYQTNPNYILYSKGQGCYACAGGCYLQGNDDLKAETSINKEIGLEFKRDGWLAGVTWFRNDYRNKIEAGYVAVGQNAVGTDLYQWDNVPKAVVEGLEGSLNVPVSETVMWTNNITYMLKSENKTTGDRLSIIPEYTLNSTLSWQAREDLSMQTTFTWYGKQQPKKYNYKGQPAVGPETKEISPYSIVGLSATWDVTKNVSLTGGVDNLFDKRLWRAGNAQTTGDLAGANYIAGAGAYTYNEPGRTWYMSVNTHF | about half that rate | 10 fold |  |  | 
A698C (protein, UniProt P05825 23-746, looked up, variant A698C) Ferrienterobactin receptor: QEPTDTPVSHDDTIVVTAAEQNLQAPGVSTITADEIRKNPVARDVSKIIRTMPGVNLTGNSTSGQRGNNRQIDIRGMGPENTLILIDGKPVSSRNSVRQGWRGERDTRGDTSWVPPEMIERIEVLRGPAAARYGNGAAGGVVNIITKKGSGEWHGSWDAYFNAPEHKEEGATKRTNFSLTGPLGDEFSFRLYGNLDKTQADAWDINQGHQSARAGTYATTLPAGREGVINKDINGVVRWDFAPLQSLELEAGYSRQGNLYAGDTQNTNSDSYTRSKYGDETNRLYRQNYALTWNGGWDNGVTTSNWVQYEHTRNSRIPEGLAGGTEGKFNEKATQDFVDIDLDDVMLHSEVNLPIDFLVNQTLTLGTEWNQQRMKDLSSNTQALTGTNTGGAIDGVSTTDRSPYSKAEIFSLFAENNMELTDSTIVTPGLRFDHHSIVGNNWSPALNISQGLGDDFTLKMGIARAYKAPSLYQTNPNYILYSKGQGCYASAGGCYLQGNDDLKAETSINKEIGLEFKRDGWLAGVTWFRNDYRNKIEAGYVAVGQNAVGTDLYQWDNVPKAVVEGLEGSLNVPVSETVMWTNNITYMLKSENKTTGDRLSIIPEYTLNSTLSWQAREDLSMQTTFTWYGKQQPKKYNYKGQPAVGPETKEISPYSIVGLSATWDVTKNVSLTGGVDNLFDKRLWRAGNAQTTGDLAGCNYIAGAGAYTYNEPGRTWYMSVNTHF |  |  | > 60% |  | 
A322C-FM: FepA A322C labeled with fluorescein-5-maleimide (FM) (conjugate, UniProt P05825 23-746, looked up, variant A322C, fluorescein-5-maleimide label) Ferrienterobactin receptor: QEPTDTPVSHDDTIVVTAAEQNLQAPGVSTITADEIRKNPVARDVSKIIRTMPGVNLTGNSTSGQRGNNRQIDIRGMGPENTLILIDGKPVSSRNSVRQGWRGERDTRGDTSWVPPEMIERIEVLRGPAAARYGNGAAGGVVNIITKKGSGEWHGSWDAYFNAPEHKEEGATKRTNFSLTGPLGDEFSFRLYGNLDKTQADAWDINQGHQSARAGTYATTLPAGREGVINKDINGVVRWDFAPLQSLELEAGYSRQGNLYAGDTQNTNSDSYTRSKYGDETNRLYRQNYALTWNGGWDNGVTTSNWVQYEHTRNSRIPEGLCGGTEGKFNEKATQDFVDIDLDDVMLHSEVNLPIDFLVNQTLTLGTEWNQQRMKDLSSNTQALTGTNTGGAIDGVSTTDRSPYSKAEIFSLFAENNMELTDSTIVTPGLRFDHHSIVGNNWSPALNISQGLGDDFTLKMGIARAYKAPSLYQTNPNYILYSKGQGCYASAGGCYLQGNDDLKAETSINKEIGLEFKRDGWLAGVTWFRNDYRNKIEAGYVAVGQNAVGTDLYQWDNVPKAVVEGLEGSLNVPVSETVMWTNNITYMLKSENKTTGDRLSIIPEYTLNSTLSWQAREDLSMQTTFTWYGKQQPKKYNYKGQPAVGPETKEISPYSIVGLSATWDVTKNVSLTGGVDNLFDKRLWRAGNAQTTGDLAGANYIAGAGAYTYNEPGRTWYMSVNTHF |  |  | similarly quenched | 3–10 fold | 
T550C (protein, UniProt P05825 23-746, looked up, variant T550C) Ferrienterobactin receptor: QEPTDTPVSHDDTIVVTAAEQNLQAPGVSTITADEIRKNPVARDVSKIIRTMPGVNLTGNSTSGQRGNNRQIDIRGMGPENTLILIDGKPVSSRNSVRQGWRGERDTRGDTSWVPPEMIERIEVLRGPAAARYGNGAAGGVVNIITKKGSGEWHGSWDAYFNAPEHKEEGATKRTNFSLTGPLGDEFSFRLYGNLDKTQADAWDINQGHQSARAGTYATTLPAGREGVINKDINGVVRWDFAPLQSLELEAGYSRQGNLYAGDTQNTNSDSYTRSKYGDETNRLYRQNYALTWNGGWDNGVTTSNWVQYEHTRNSRIPEGLAGGTEGKFNEKATQDFVDIDLDDVMLHSEVNLPIDFLVNQTLTLGTEWNQQRMKDLSSNTQALTGTNTGGAIDGVSTTDRSPYSKAEIFSLFAENNMELTDSTIVTPGLRFDHHSIVGNNWSPALNISQGLGDDFTLKMGIARAYKAPSLYQTNPNYILYSKGQGCYASAGGCYLQGNDDLKAETSINKEIGLEFKRDGWLAGVTWFRNDYRNKIEAGYVAVGQNAVGCDLYQWDNVPKAVVEGLEGSLNVPVSETVMWTNNITYMLKSENKTTGDRLSIIPEYTLNSTLSWQAREDLSMQTTFTWYGKQQPKKYNYKGQPAVGPETKEISPYSIVGLSATWDVTKNVSLTGGVDNLFDKRLWRAGNAQTTGDLAGANYIAGAGAYTYNEPGRTWYMSVNTHF |  | 10 fold |  |  | 
